This note sets out measurements from ChEMBL document CHEMBL6182837, “Discovery and biological evaluation of nitrofuranyl-pyrazolopyrimidine hybrid conjugates as potent antimicrobial agents targeting Staphylococcus aureus and methicillin-resistant S. aureus” (RSC Med Chem, 2025).

Data set [1] deals with Staphylococcus aureus. The data set is described as follows: Induction of morphological disruption in methicillin-resistant Staphylococcus aureus ATCC 15187 at 1 to 2 times MIC incubated for 2 to 6 hrs by SEM analysis. The class given is functional, organism-based. As to conditions: time 2-6 hrs. The gist of the method:
(§1)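 Bacteria incubated for 2 h and 6 h at 1×, 2× and 4× MIC, with vancomycin and daptomycin at 1× and 2× MIC and untreated cells; cell morphology imaged by scanning electron microscopy.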

The subject of data set [2] is Staphylococcus aureus. As to the kind of experiment: Induction of morphological disruption in Staphylococcus aureus ATCC 29213 at 1 to 2 times MIC incubated for 2 to 6 hrs by SEM analysis. The class given is functional, organism-based. To be noted: time 2-6 hrs. In a few lines:
as §1

In data set [3] the test system is Staphylococcus aureus. As to the kind of experiment: Antibacterial activity against Ciprofloxacin-sensitive Staphylococcus aureus […] by Alamar blue staining based analysis. The class given is functional. On the technique in general: Resazurin is reduced to fluorescent resorufin, in cell work by metabolically active cells.
The subject of data set [4] is Staphylococcus aureus. The data set is described as follows: Antibacterial activity against Staphylococcus aureus ATCC 29213 incubated for 24 hrs by Alamar blue staining based microdilution method. The class given is functional.
Data set [5] has as its system Staphylococcus aureus. The data set is described as follows: Antibacterial activity against Staphylococcus aureus SA-K2191 overexpressing MsrA by Alamar blue staining based analysis. Format: functional.
For data set [6], the system named is Staphylococcus aureus. As to the kind of experiment: Antibacterial activity against Staphylococcus aureus SA-1199B overexpressing NorA by Alamar blue staining based analysis. The class given is functional.
Data set [7] relates to Staphylococcus aureus. The data set is described as follows: Antibacterial activity against Staphylococcus aureus SA-K2192 overexpressing TetK by Alamar blue staining based analysis. The class given is functional.
Data set [8] relates to Staphylococcus aureus. As to the kind of experiment: Disruption of pre-formed biofilms of Staphylococcus aureus ATCC 29213 at 4 to 6 times MIC incubated for 24 hrs by absorbance based method relative to control. Format: functional.
Data set [9] relates to Staphylococcus aureus. The data set is described as follows: Inhibition of biofilm formation of Staphylococcus aureus ATCC 29213 at 0.5 times MIC incubated for 27 hrs by absorbance based method. The class given is functional, organism-based.
Data set [10] deals with Staphylococcus aureus. As to the kind of experiment: Disruption of cell membrane integrity in Staphylococcus aureus ATCC 29213 assessed as red fluorescence at 2 times MIC incubated for 2.5 hrs by DAPI/PI staining based fluorescence microscopy. The class given is functional, organism-based. The gist of the method:
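Bacteria treated at 1× and 2× MIC, with vancomycin 2× MIC as control and an untreated blank; stained with DAPI (all cells) and propidium iodide (membrane-damaged cells); imaged by fluorescence microscopy, red PI signal taken as membrane damage.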

Data set [11] relates to Staphylococcus aureus. The data set is described as follows: Disruption of pre-formed biofilms of methicillin-resistant Staphylococcus aureus ATCC 15187 at 4 to 6 times MIC incubated for 24 hrs by absorbance based method relative to control. Format: functional.
Data set [12] concerns Staphylococcus aureus. The data set is described as follows: Antibacterial activity against methicillin-resistant Staphylococcus aureus ATCC 15187 infected in male […] mouse assessed as reduction in bacterial load in lung at 50 mg/kg measured after 24 hrs by colony counting method. The class given is functional, organism-based. In a few lines:
(§2)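 Mouse peritonitis model: 0.1 ml MRSA suspension (10^8 CFU ml−1) given intraperitoneally; treatment intraperitoneal at 50 or 100 mg kg−1 at 2 and 5 h post-infection, with saline and vancomycin (50 mg kg−1) controls; killed at 24 h; kidney and lung homogenates plated on Mueller–Hinton agar with 20 μg ml−1 ciprofloxacin, 24 h; CFU ml−1; unpaired t-test.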

The subject of data set [13] is Staphylococcus aureus. As to the kind of experiment: Antibacterial activity against methicillin-resistant Staphylococcus aureus ATCC 15187 infected in male […] mouse assessed as reduction in bacterial load in kidney at 50 mg/kg measured after 24 hrs by colony counting method. Format: functional, organism-based. In a few lines:
as §2

For data set [14], the system named is Staphylococcus aureus. The data set is described as follows: Inhibition of biofilm formation of methicillin-resistant Staphylococcus aureus ATCC 15187 at 0.5 times MIC incubated for 27 hrs by absorbance based method. Format: functional, organism-based.
The subject of another data set is Escherichia coli. The data set is described as follows: Antibacterial activity against Escherichia coli ATCC 25922 incubated for 24 hrs by Alamar blue staining based microdilution method. The class given is functional.
Data set [15] is described as follows: Cytotoxicity in human HepG2 cells incubated for 24 hrs by MTT assay. Format: toxicity, cell-based. In a few lines:
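HepG2 cells, 1 × 10^4 per well in DMEM/10% FBS, 24 h attachment; compounds 200 to 0.19 μg ml−1 for 24 h at 37 °C, 5% CO2; MTT 2.5 mg ml−1 for 3 h, formazan in DMSO, OD 570 nm; doxorubicin 10 μM control.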
A general note: Formazan colour is commonly taken as a measure of viable cells.

Data set [16] has as its system Staphylococcus aureus. As to the kind of experiment: Antibacterial activity against methicillin-resistant Staphylococcus aureus ATCC 15187 incubated for 24 hrs by Alamar blue staining based microdilution method. The class given is functional.

≈ marks a conversion by molar mass, not a printed value. Calls of active or inactive are those of the source. The calls are words filed in the database; no cut-off is given here.

Broadly, the MIC is the least concentration at which growth counts as inhibited. For orientation: IC50 means the concentration needed to halve the response being measured.

As for `CCCCCCCCCC(=O)N[C@@H](Cc1c[nH]c2ccccc12)C(=O)N[C@@H](CC(N)=O)C(=O)N[C@@H](CC(=O)O)C(=O)N[C@@H]1C(=O)NCC(=O)N[C@@H](CCCN)C(=O)N[C@@H](CC(=O)O)C(=O)N[C@H](C)C(=O)N[C@@H](CC(=O)O)C(=O)NCC(=O)N[C@H](CO)C(=O)N[C@@H]([C@@H](C)CC(=O)O)C(=O)N[C@@H](CC(=O)c2ccccc2N)C(=O)O[C@@H]1C`, the result with Staphylococcus aureus [1] and with Staphylococcus aureus [2] was Active.
Take `O=C(O)c1cn(C2CC2)c2cc(N3CCNCC3)c(F)cc2c1=O` [CIPROFLOXACIN]: the MIC against Staphylococcus aureus [3] came to 0.25 µg/mL (≈ 0.754 µM); against Staphylococcus aureus [4], 0.25 µg/mL (≈ 0.754 µM); against Staphylococcus aureus [5] it was 4.14 µg/mL (≈ 12.5 µM); with Staphylococcus aureus [6], 4.14 µg/mL (≈ 12.5 µM); against Staphylococcus aureus [7] it was 0.25 µg/mL (≈ 0.754 µM).
For `CN[C@H](CC(C)C)C(=O)N[C@H]1C(=O)N[C@@H](CC(N)=O)C(=O)N[C@H]2C(=O)N[C@H]3C(=O)N[C@H](C(=O)N[C@H](C(=O)O)c4cc(O)cc(O)c4-c4cc3ccc4O)[C@H](O)c3ccc(c(Cl)c3)Oc3cc2cc(c3O[C@@H]2O[C@H](CO)[C@@H](O)[C@H](O)[C@H]2O[C@H]2C[C@](C)(N)[C@H](O)[C@H](C)O2)Oc2ccc(cc2Cl)[C@H]1O` [VANCOMYCIN], the MIC in the data set on Staphylococcus aureus [3] is 0.25 µg/mL (≈ 0.173 µM); with Staphylococcus aureus [5], 0.25 µg/mL (≈ 0.173 µM); against Staphylococcus aureus [6], 0.25 µg/mL (≈ 0.173 µM); against Staphylococcus aureus [7], 0.56 µg/mL (≈ 0.386 µM). Moreover, the Activity in the data set on Staphylococcus aureus [8] and with Staphylococcus aureus [11] was 40% throughout. Also, the result with Staphylococcus aureus [1], in the data set on Staphylococcus aureus [2], in the data set on Staphylococcus aureus [10], with Staphylococcus aureus [12] and in the data set with Staphylococcus aureus [13] was Active. The inhibition entry with Staphylococcus aureus [9] and in the data set on Staphylococcus aureus [14] was “inactive” throughout.
In the case of `CCCc1nn(C)c2c(Nc3ccc(Cl)cc3)nc(-c3ccc([N+](=O)[O-])o3)nc12`, the MIC in the data set with Staphylococcus aureus [4] and in the data set on Staphylococcus aureus [16] was more than 32 µg/mL throughout. Also, the MIC result in the data set on Escherichia coli is “inactive”. The IC50 at 24 h in data set [15] was more than 50 µg/mL.
Take `CCCc1nn(C)c2c(NCc3ccc(OC)c(F)c3)nc(-c3ccc([N+](=O)[O-])o3)nc12`: the MIC in the data set on Staphylococcus aureus [4] and against Staphylococcus aureus [16] was more than 32 µg/mL throughout. Further, in the data set with Escherichia coli, the MIC result was “inactive”. This molecule gave an IC50 at 24 h in data set [15] of more than 50 µg/mL.
Take `CCCc1nn(C)c2c(NCc3ccc(OC)cc3)nc(-c3ccc([N+](=O)[O-])o3)nc12`: the MIC against Staphylococcus aureus [4] and in the data set on Staphylococcus aureus [16] was more than 32 µg/mL throughout. Besides, the MIC entry in the data set with Escherichia coli was “inactive”. The molecule also came in with an IC50 at 24 h in [15] of more than 50 µg/mL.
Consider `CCCc1nn(C)c2c(Nc3ccccc3O)nc(-c3ccc([N+](=O)[O-])o3)nc12`, for which the MIC against Staphylococcus aureus [4] came to 0.5 µg/mL (≈ 1.27 µM); against Staphylococcus aureus [16] it was 1 µg/mL (≈ 2.54 µM). The MIC entry in the data set with Escherichia coli is “inactive”. For the same molecule, the IC50 at 24 h in data set [15] was more than 50 µg/mL.
For `CCCc1nn(C)c2c(NCc3ccccc3)nc(-c3ccc([N+](=O)[O-])o3)nc12` the same measures were more than 32 µg/mL, more than 32 µg/mL, “inactive” and more than 50 µg/mL.
For `CCCc1nn(C)c2c(NCCCCO)nc(-c3ccc([N+](=O)[O-])o3)nc12` the same measures were 4 µg/mL (≈ 10.7 µM), 0.25 µg/mL (≈ 0.668 µM), “inactive” and more than 50 µg/mL.
For `CCCc1nn(C)c2c(Nc3ccc(OC(F)(F)F)cc3)nc(-c3ccc([N+](=O)[O-])o3)nc12` the same measures were more than 32 µg/mL, more than 32 µg/mL, “inactive” and more than 50 µg/mL.
